In ChEMBL document CHEMBL2346608, “New annelated thieno[2,3-e][1,2,3]triazolo[1,5-a]pyrimidines, with potent anticancer activity, designed through VLAK protocol” (2013):

Tests used:
Format in all cases: functional
IGROV-1 = assay: Antiproliferative activity against human IGROV1 cells after 48 hrs by sulforhodamine B assay; settings: IGROV-1, 48 h; for TGI: read-out: pTGI (converted)
Method in brief: (§1)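 Cells grown in RPMI 1640 with 5% FBS and 2 mM L-glutamine, plated at 5000–40,000 cells/well and preincubated 24 h at 37 °C, 5% CO2. Five drug concentrations (10-fold or ½-log dilutions from DMSO stocks) applied for 48 h. TCA-fixed (final 10% adherent, 16% suspension), SRB-stained, A515 read. Growth versus time-zero and control wells gave GI50, TGI, LC50.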

SK-MEL-2 = assay: Antiproliferative activity against human SK-MEL-2 cells after 48 hrs by sulforhodamine B assay; settings: SK-MEL-2, 48 h; for TGI: read-out: pTGI (converted); method in brief: as §1
SR = assay: Antiproliferative activity against human SR cells after 48 hrs by sulforhodamine B assay; settings: for TGI: read-out: pTGI (converted)
Method in brief: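 Cells in RPMI 1640 with 5% FBS and 2 mM L-glutamine were seeded at 5000–40,000/well according to doubling time and preincubated 24 h at 37 °C in 5% CO2. Time-zero plates were TCA-fixed when drug was added. Five 10-fold or ½-log dilutions from DMSO stocks were added for 48 h. After SRB staining, A515 was read and GI50 derived from [(Ti−Tz)/(C−Tz)]×100 = 50.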

BT-549 = assay: Antiproliferative activity against human BT549 cells after 48 hrs by sulforhodamine B assay; settings: BT-549, 48 h; method in brief: as §1

Structure (SMILES) | GI50 (IGROV-1) | LC50 (IGROV-1) | TGI (IGROV-1) | GI50 (SK-MEL-2) | LC50 (SK-MEL-2) | TGI (SK-MEL-2) | GI50 (SR) | LC50 (50% lethal concentration) (SR) | TGI (SR) | GI50 (BT-549) | CC50 (BT-549; read-out: pLC50 (the source's name) (converted)) | TGI (BT-549; read-out: pTGI (converted))
CN1CCN(CCCn2c(=O)c3sc4ncccc4c3n3nnc(-c4ccccc4)c23)CC1 | 5.89 µM | 32.4 µM | 13.8 µM | 8.71 µM | 31.6 µM | 16.6 µM | 1.1 µM | 12 µM | 2.57 µM |  |  | 
O=C(CCCn1c(=O)c2sc3ncccc3c2n2nnc(-c3ccccc3)c12)NCCc1c[nH]cn1 | 9.55 µM | 75.9 µM | 27.5 µM | 17.8 µM | 85.1 µM | 38.9 µM | 2.51 µM | > 100 µM | 6.17 µM |  |  | 
O=C(CCCn1c(=O)c2sc3ccccc3c2n2nnc(-c3ccccc3)c12)NCCc1c[nH]cn1 |  |  |  |  |  |  |  |  |  | 17.4 µM | > 100 µM | 41.7 µM
